Dynein cargo inh – inhibitors of GR-EGFP nuclear translocation, primary screen, dynein cargo transport inhibitor project, imaging, high-content, 3617.4 mouse cells; test concentration mostly 20 µM; stimulated with dexamethasone, 1 µM; hits give low values; z-score, hits read low; 220,000 compounds, 0.47% hits; AID 1381, 2008;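 active means plate z-score of nuclear minus cytoplasmic receptor signal below a set negative limit, without overly bright fluorescence or cell loss, cut at about -3.5 in these data, passing the limit was not always enough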;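 further: z-score of nuclear minus cytoplasmic ring GR-EGFP intensity difference per well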
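medium = tetracycline-free induction medium containing charcoal-stripped FBS | probe or stimulus = dexamethasone, 1.0 µM final | timing = 48 h induction, then 1 h compound, then 30 min agonist, 37 °C | detection = automated 10x imaging of fixed Hoechst-stained cells | read-out basis = nuclear versus cytoplasmic GR-EGFP signal, averaged per well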
Lmaj promast – Leishmania major promastigote growth inhibition, primary screen. 200,000 compounds, 9% hits. inhibition, % at 10 µM. Leishmania major promastigotes, resazurin fluorescence viability; in the data active means inhibition above about 50%;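 further: promastigotes grown with compound for 44 hours at 28 °C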
T cruzi inh – inhibitors of intracellular T. cruzi growth, primary screen, luminescence, NIH3T3 host cells; inhibition, % (concentration not given with the values); 300,000 compounds, 1.4% hits; AID 1885, 2009; T. cruzi beta-gal in NIH3T3, 90 h;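 active means mean inhibition across valid replicates above about 55%, limit read from the data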;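 further: signal also drops with host cell toxicity which is not excluded here; 0% = plate median of DMSO wells and 100% = zero luminescence signal; higher percent means less beta-gal luminescence so fewer parasites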
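Assay system: NIH/3T3 host cells with β-galactosidase reporter T. cruzi; input: 5,000 host fibroblasts per well; compound: single 50 nL compound addition per well in DMSO; timing: ≥90 h infection period, 3 h prior cell attachment; measured by: GalScreen β-gal luminescence, detergent lysis, 60 min; evaluation: percent inhibition of parasite-derived β-gal signal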
CHOP UPR activ – activators of apoptotic CHOP UPR arm, primary screen, cell-based, CHO-CHOP luciferase reporter, luminescence, uHTS; UPR activation; percent of tunicamycin response over DMSO baseline; activation, % at 10 µM; 330,000 compounds, 0.34% hits;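 active means at 10 µM dose, activation of 40% or more, normalized to positive control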;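 further: 100% = tunicamycin at 10 µg/mL and 0% = DMSO alone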
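Test system: CHO CHOP reporter cells. Input: 500 CHO-CHOP cells per well. Medium: F12 with 10% FBS. Technique: luciferase luminescence. Measure: percent activation relative to tunicamycin control. Dosing: 10 µM compound, 0.5% DMSO. Timing: 16-18 h cell attachment, then 6 h compound exposure, 37 °C.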
XBP1 UPR activ – activators of adaptive XBP1 UPR arm, primary screen, cell-based, CHO-XBP1 luciferase reporter, luminescence, uHTS | IRE1-XBP1 UPR activation; percent of tunicamycin response, DMSO as zero | activation, % at 20 µM | 330,000 compounds, 0.33% hits;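 active means versus positive control, 20 µM dose yields 30% or more activation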;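 further: 100% = tunicamycin at 10 µg/mL and 0% = DMSO only wells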
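assay system = CHO-XBP1 luciferase reporter cells | amount = 1000 cells/well | buffer or medium = F12 plus 10% FBS | compound dosing = single point, 20 µM final compound, 1% DMSO | incubation = 16-18 h cell attachment at 37 °C, then 6 h compound exposure | detection = Steady-Glo luminescence read | controls = tunicamycin 10 µg/mL and vehicle-only wells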
CHOP inhibitor – inhibitors of CHOP promoter induction, primary screen, cell-based, unfolded protein response, luciferase reporter | CHO-K1 CHOP-promoter luciferase, tunicamycin-induced, 15-18 h | inhibition, % at 10 µM | 220,000 compounds, 3.8% hits | AID 2732, 2010;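 active means compounds that reduced the stress-induced luciferase reporter signal by more than about 70% of percent inhibition, limit read from the data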;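 further: 0% = tunicamycin plus vehicle and 100% = wells without tunicamycin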
Starred values were filed as active, the others as inactive; · = no result given. Only a selection was taken, and hits are over-represented in it overall.

SMILES	Dynein cargo inh	Lmaj promast	T cruzi inh	CHOP UPR activ	XBP1 UPR activ	CHOP inhibitor
Cc1ccc(S(=O)(=O)N2CCOC2CNC(=O)C(=O)NCCN2CCOCC2)cc1 (configuration not stated)	·	·	-8.8	2.2	-5.4	·
C=CCNc1cc(F)ccc1S(=O)(=O)NCC=C	·	·	·	2.8	0.3	·
CC1CCN(CCCNC(=O)COc2cc(=O)n(C)c3ccccc23)CC1	-0.474	3.5	2.6	-2.5	3.8	-6.7
CCNC(=S)NC1CC2CCC(C1)N2Cc1ccccc1 (configuration not stated)	-0.755	27.4	-11.3	-2.5	-0.6	21.4
COc1ccc(/C=N/NC(=S)Nc2ccccc2[N+](=O)[O-])cc1O	0.54	56.8*	-0.1	·	·	1.0
COC(=O)COc1cccc(NC(=O)COc2ccccc2)c1	0.0777	90.9*	-1.8	-1.8	-3.3	40.2
O=C(NCC(=O)N1CCN(S(=O)(=O)c2c(F)cccc2F)CC1)c1ccccc1F	·	·	·	2.1	-2.1	·
O=C1C2CCCCN2C(=O)N1CCCCN1CCN(c2cccc(Br)c2)CC1 (configuration not stated)	·	·	3.5	2.0	6.2	·
CC1CCc2sc(C(=O)N/N=C/c3ccc(O)cc3)cc2C1 (configuration not stated)	-0.456	·	8.0	5.7	3.5	24.1
CCCNC(=O)C1CCN(c2cc(-c3ccccc3)nc3ncnn23)CC1	-0.945	-1.5	-5.4	0.7	-7.3	-23.2
Cc1[nH]c2ccccc2c1C(c1ccncc1)N1CCN(c2ccc(F)cc2)CC1 (configuration not stated)	0.374	98.8*	7.2	1.9	-2.9	26.4
O=[N+]([O-])c1cnc(Sc2ccncn2)s1	-5.13*	·	18.8	-9.0	-9.6	106.5*
CN(CCCOc1ccccc1Br)Cc1ccccc1	-0.56	17.9	38.9	0.5	0.1	-6.3
CN(CC(=O)Nc1cccc(F)c1)C(=O)CC1CCCCC1	·	·	-10.1	0.1	0.2	·
CCCCc1ccc(NC(=S)N2CCCC2)cc1	·	·	·	4.4	2.8	·
COC(=O)/C=C/c1ccc(OC(=O)c2ccncc2)cc1	-0.112	-7.7	-7.9	1.8	0.4	24.0
O=C(Cc1cccs1)NCc1ccc2c(c1)OCO2	-0.134	-2.7	-3.9	4.8	2.5	14.7
Cc1cc(OC(=O)c2cc(C(F)(F)F)cc(C(F)(F)F)c2)c([N+](=O)[O-])c(=O)[nH]1	·	·	-7.1	-1.1	1.8	·
COc1ccc(CN2CCN(C(=O)CCC(=O)Nc3nnc(C4CCCCC4)s3)CC2)cc1F	·	·	33.3	-0.7	0.2	·
Cc1ccc2nc(NC(=O)CSc3nnc(C)c(=O)n3N)sc2c1	-1.08	54.5*	1.0	6.0	-0.2	6.3
CCOC(=O)c1c(C)[nH]c(C)c1C(=O)COC(=O)c1cc2ccccc2cc1O	-0.26	5.3	-18.3	0.5	0.5	55.6
O=C(CN1CCCc2ccccc21)NC(=O)NCc1ccco1	-0.899	10.6	-1.8	-1.2	0.5	7.5
S=C(NCCN1CCOCC1)Nc1ccc(Cl)cc1	0.488	1.8	-17.0	-2.1	0.9	-22.3
COc1cccc(CC2(CO)CCCN(Cc3cn(C)c4ccccc34)C2)c1 (configuration not stated)	-1.02	25.6	64.7*	-4.0	2.5	26.2
O=[N+]([O-])c1ccccc1CNC1CCCCCC1	1.13	83.2*	-1.7	0.3	0.3	6.5
SMILES	Dynein cargo inh	Lmaj promast	T cruzi inh	CHOP UPR activ	XBP1 UPR activ	CHOP inhibitor
Nc1ccc(C(=O)N2CCN(S(=O)(=O)c3ccc4c(c3)OCCCO4)CC2)cc1[N+](=O)[O-]	·	·	·	1.3	-2.2	·
COc1ccc(NC(=S)N(CCN2CCCCC2)Cc2ccco2)cc1	-0.083	29.0	-0.1	1.7	-2.3	-8.9
COc1ccc(C(=O)Oc2c(CN3CCOCC3)cc(Cl)c3cccnc23)cc1	0.639	96.8*	41.7	0.4	-0.9	-6.7
CCN(CC)CCNC(=O)c1ccc(NC(=O)c2cn(-c3ccccc3)nc2-c2cccs2)cc1	-7.29*	100.4*	45.7	4.8	7.1	66.6
CCOC(=O)c1ccc(NC(=O)CSCc2ccco2)cc1	-0.706	88.6*	12.8	0.5	-1.8	-8.9
CCOC(=O)c1ccc(CNCc2ccc(Br)cc2)cc1	0.197	45.3	10.0	0.4	-1.7	51.3
C=C(C)CSc1nnc(CCCCCNC(=O)OC(C)(C)C)o1	-0.229	·	10.0	0.1	-1.6	27.5
CCc1ccc(Nc2n[n+](-c3ccccc3)c(-c3ccc(OCc4ccccc4)cc3)s2)cc1	·	·	54.9*	4.4	0.3	·
Cc1ccc(C(=O)CCS(=O)(=O)c2ccc(Br)cc2)cc1	·	·	15.4	-0.5	-1.0	·
O=C(Nc1ccc(F)cc1)c1ccccc1S(=O)(=O)c1ccccc1[N+](=O)[O-]	2.23	57.9*	-10.8	-1.5	-2.2	29.7
Cc1cc(NC(=O)COC(=O)c2oc3c(Cl)cccc3c2C)no1	-0.262	-3.3	-8.6	2.0	-0.8	73.9*
COc1ccc(/C=C/C(=O)NC(=S)NNC(=O)c2ccco2)cc1	-0.347	99.1*	-0.6	-0.2	-1.2	15.9
Cc1ccc(NC(=O)CCN2CCN(C/C=C/c3ccccc3)CC2)cc1	1.02	93.7*	·	-2.1	4.0	-11.7
N=C1/C(=C/c2coc3ccccc3c2=O)C(=O)N=C2SC(c3ccco3)=NN12	-0.0866	·	10.6	1.1	4.1	-12.4
CC(C)Cc1nnc(NC(=O)CCC(=O)N2CCN(S(=O)(=O)c3ccccc3)CC2)s1	-0.0497	51.9*	-4.3	-1.4	-0.6	14.2
N#Cc1c(N)n(CCc2ccc(F)cc2)c2nc3ccccc3nc12	-0.796	14.7	28.2	2.7	-5.2	71.5*
O=C(Nc1cccc(-c2csc(Nc3cccc(C(F)(F)F)c3)n2)c1)c1cc([N+](=O)[O-])cc(C(F)(F)F)c1	0.182	·	42.5	24.2	9.2	39.7
O=C(CCN1CCCCC1)NNC(=S)NC(=O)c1ccc(Br)cc1	3.47	75.0*	-46.5	-0.6	0.1	1.6
O=C(Cc1ccccc1)Nc1ccccc1C(=O)Nc1ccccc1	-0.152	65.2*	0.8	1.4	-1.4	31.1
Cc1ccccc1NC(=O)c1ccc2c(c1)C(=O)N(CCC(C)C)C2=O	1.92	-4.4	-6.3	1.2	-2.3	78.8*
O=C(c1cc(=O)c2ccccc2o1)N(Cc1ccccc1)C1CCS(=O)(=O)C1 (configuration not stated)	·	·	3.0	0.9	-1.2	·
CCN(CC)S(=O)(=O)c1cccc(NC(=O)CNC2CCCCCC2)c1	0.0431	·	15.1	0.5	0.0	-10.6

Screens as filed in PubChem.
